From ChEMBL document CHEMBL4706624, “Synthesis and evaluation of new quinazoline-benzimidazole hybrids as potent anti-microbial agents against multidrug resistant Staphylococcus aureus and Mycobacterium tuberculosis” (Eur J Med Chem, 2021)
In brackets after ≈: the same amount, converted by molar mass.

Assays:
Escherichia coli = assay: Antibacterial activity against Escherichia coli ATCC 25922 measured after 16 to 18 hrs; format: functional; conditions: time 16-18 hrs
Summary of the method: (§1)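 Broth microdilution MIC. Strains grown on MHA; a single colony was grown overnight in CA-MHB at 37 °C with shaking for 18–24 h. Cultures were diluted by OD600 to ~10⁶ cfu/mL and exposed to compound at […]. Plates were incubated at 37 °C for 16-18 h. MIC = lowest concentration with no visible growth. Levofloxacin was the reference. Three independent runs, each in duplicate.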

Staphylococcus aureus [1] = assay: Antibacterial activity against Staphylococcus aureus ATCC 29213 measured after 16 to 18 hrs; format: functional; conditions: time 16-18 hrs; summary of the method: as §1
Klebsiella pneumoniae = assay: Antibacterial activity against Klebsiella pneumoniae BAA-1705 measured after 16 to 18 hrs; format: functional; conditions: ATCC BAA-1705, time 16-18 hrs; summary of the method: as §1
Acinetobacter baumannii = assay: Antibacterial activity against Acinetobacter baumannii BAA1605 measured after 16 to 18 hrs; format: functional; conditions: time 16-18 hrs; summary of the method: as §1
Pseudomonas aeruginosa = assay: Antibacterial activity against Pseudomonas aeruginosa ATCC 27853 measured after 16 to 18 hrs; format: functional; conditions: time 16-18 hrs; summary of the method: as §1
[2] = system: Mycobacterium tuberculosis; assay: Antitubercular activity against Mycobacterium tuberculosis H37Rv ATCC 27294 measured after 7 days by broth microdilution method; format: functional; conditions: H37Rv ATCC 27294, 168 h, time 7 day
Summary of the method: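 H37Rv in Middlebrook 7H9 with 10% ADC, 0.2% glycerol, 0.05% Tween-80. Inoculum ~10⁶ cfu/mL set by OD600. Twofold serial dilutions, 0.0064–0.00005 g/100 mL. Incubated at 37 °C for 7 days, then Presto blue resazurin read-out. MIC = lowest concentration inhibiting visible growth. Triplicate runs, each in duplicate.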

[3] = system: Mycobacteroides abscessus; assay: Antimycobacterial activity against Mycobacterium abscessus ATCC 19977 by broth microdilution method; format: functional
Summary of the method: (§2)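 Broth microdilution MIC in Middlebrook 7H9 with 10% ADC-Tween-80 (BSA, dextrose, 0.2% glycerol, 0.05% Tween-80). Inoculum ~10⁶ cfu/mL set by OD600. Compounds were twofold serially diluted, 0.0064–0.00005 g/100 mL (DMSO stocks). Presto blue resazurin dye was used as read-out. MIC = lowest concentration inhibiting visible growth. Triplicate runs, each in duplicate.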

[4] = system: Mycolicibacterium fortuitum; assay: Antimycobacterial activity against Mycobacterium fortuitum ATCC 6841 by broth microdilution method; format: functional; summary of the method: as §2
Mycobacteroides chelonae = assay: Antimycobacterial activity against Mycobacterium chelonae ATCC 35752 by broth microdilution method; format: functional; summary of the method: as §2
[5] = Cytotoxicity against African green monkey Vero cells assessed as reduction in cell viability measured after 72 hrs by MTT assay; format: cell-based; conditions: chlorocebus sabaeus
Summary of the method: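 Vero cells (ATCC CCL-81), ~10³ cells/well, held 24 h at 37 °C in 5% CO₂. Compound at 100–5 mg/L for 72 h. MTT was added for 4 h, formazan dissolved in DMSO, OD read at 540 nm. CC50 = concentration giving 50% viability reduction. Doxorubicin was the positive control. Triplicate.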

[6] = Selectivity index, ratio of CC50 for cytotoxicity against African green monkey Vero cells to MIC for antibacterial activity against Staphylococcus aureus ATCC 29213; format: toxicity, cell-based; conditions: read-out: Selectivity Index
Summary of the method: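 SI = Vero CC50 (MTT, 72 h) divided by MIC against S. aureus ATCC 29213 (CA-MHB broth microdilution, 16-18 h, 37 °C).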

Staphylococcus aureus [7] = assay: Antibacterial activity against methicillin-sensitive Staphylococcus aureus ATCC 29213 measured after 16 to 18 hrs; format: functional; conditions: time 16-18 hrs; summary of the method: as §1
Staphylococcus aureus [8] = assay: Antibacterial activity against methicillin-resistant Staphylococcus aureus NR100 measured after 16 to 18 hrs; format: functional; conditions: time 16-18 hrs; summary of the method: as §1
Staphylococcus aureus [9] = assay: Antibacterial activity against methicillin-resistant Staphylococcus aureus NR119 measured after 16 to 18 hrs; format: functional; conditions: time 16-18 hrs; summary of the method: as §1
Staphylococcus aureus [10] = assay: Antibacterial activity against methicillin-resistant Staphylococcus aureus NR10129 measured after 16 to 18 hrs; format: functional; conditions: time 16-18 hrs; summary of the method: as §1
Staphylococcus aureus [11] = assay: Antibacterial activity against methicillin-resistant Staphylococcus aureus NR10198 measured after 16 to 18 hrs; format: functional; conditions: time 16-18 hrs; summary of the method: as §1
Staphylococcus aureus [12] = assay: Antibacterial activity against methicillin-resistant Staphylococcus aureus NR10192 measured after 16 to 18 hrs; format: functional; conditions: time 16-18 hrs; summary of the method: as §1
Staphylococcus aureus [13] = assay: Antibacterial activity against methicillin-resistant Staphylococcus aureus NR10186 measured after 16 to 18 hrs; format: functional; conditions: time 16-18 hrs; summary of the method: as §1
Staphylococcus aureus [14] = assay: Antibacterial activity against methicillin-resistant Staphylococcus aureus NR10193 measured after 16 to 18 hrs; format: functional; conditions: time 16-18 hrs; summary of the method: as §1
Staphylococcus aureus [15] = assay: Antibacterial activity against methicillin-resistant Staphylococcus aureus NR10194 measured after 16 to 18 hrs; format: functional; conditions: time 16-18 hrs; summary of the method: as §1
Staphylococcus aureus [16] = assay: Antibacterial activity against methicillin-resistant Staphylococcus aureus NR10191 measured after 16 to 18 hrs; format: functional; conditions: time 16-18 hrs; summary of the method: as §1
Staphylococcus aureus [17] = assay: Antibacterial activity against vancomycin-resistant Staphylococcus aureus VRS1 measured after 16 to 18 hrs; format: functional; conditions: time 16-18 hrs; summary of the method: as §1
Staphylococcus aureus [18] = assay: Antibacterial activity against vancomycin-resistant Staphylococcus aureus VRS4 measured after 16 to 18 hrs; format: functional; conditions: time 16-18 hrs; summary of the method: as §1
Staphylococcus aureus [19] = assay: Antibacterial activity against vancomycin-resistant Staphylococcus aureus VRS12 measured after 16 to 18 hrs; format: functional; conditions: time 16-18 hrs; summary of the method: as §1

c1ccc(-c2nc(Nc3ccc(-c4nc5ccccc5[nH]4)cc3)c3ccccc3n2)cc1
MIC (Escherichia coli): > 64 mg/L | MIC (Staphylococcus aureus [1]): 8 mg/L (≈ 19.3 µM) | MIC (Klebsiella pneumoniae): > 64 mg/L | MIC (Acinetobacter baumannii): > 64 mg/L | MIC (Pseudomonas aeruginosa): > 64 mg/L | MIC [2]: > 64 mg/L | MIC [3]: > 64 mg/L | MIC [4]: > 64 mg/L | MIC (Mycobacteroides chelonae): > 64 mg/L | CC50 at 72 h [5]: 80 mg/L (≈ 193 µM) | selectivity ratio [6]: 10 | MIC (Staphylococcus aureus [7]): 8 mg/L (≈ 19.3 µM) | MIC (Staphylococcus aureus [8]): 32 mg/L (≈ 77.4 µM) | MIC (Staphylococcus aureus [9]): 8 mg/L (≈ 19.3 µM) | MIC (Staphylococcus aureus [10]): 16 mg/L (≈ 38.7 µM) | MIC (Staphylococcus aureus [11]): 4 mg/L (≈ 9.67 µM) | MIC (Staphylococcus aureus [12]): 32 mg/L (≈ 77.4 µM) | MIC (Staphylococcus aureus [13]): 8 mg/L (≈ 19.3 µM) | MIC (Staphylococcus aureus [14]): 16 mg/L (≈ 38.7 µM) | MIC (Staphylococcus aureus [15]): 8 mg/L (≈ 19.3 µM) | MIC (Staphylococcus aureus [16]): 16 mg/L (≈ 38.7 µM) | MIC (Staphylococcus aureus [17]): 8 mg/L (≈ 19.3 µM) | MIC (Staphylococcus aureus [18]): 8 mg/L (≈ 19.3 µM) | MIC (Staphylococcus aureus [19]): 16 mg/L (≈ 38.7 µM)

Clc1ccc(-c2nc(Nc3ccc(-c4nc5ccccc5[nH]4)cc3)c3ccccc3n2)cc1
MIC (Escherichia coli): > 64 mg/L | MIC (Staphylococcus aureus [1]): 4 mg/L (≈ 8.93 µM) | MIC (Klebsiella pneumoniae): > 64 mg/L | MIC (Acinetobacter baumannii): > 64 mg/L | MIC (Pseudomonas aeruginosa): > 64 mg/L | CC50 at 72 h [5]: 50 mg/L (≈ 112 µM) | selectivity ratio [6]: 12.5 | MIC (Staphylococcus aureus [7]): 8 mg/L (≈ 17.9 µM) | MIC (Staphylococcus aureus [8]): 8 mg/L (≈ 17.9 µM) | MIC (Staphylococcus aureus [9]): 32 mg/L (≈ 71.4 µM) | MIC (Staphylococcus aureus [10]): 8 mg/L (≈ 17.9 µM) | MIC (Staphylococcus aureus [11]): 8 mg/L (≈ 17.9 µM) | MIC (Staphylococcus aureus [12]): 4 mg/L (≈ 8.93 µM) | MIC (Staphylococcus aureus [13]): 16 mg/L (≈ 35.7 µM) | MIC (Staphylococcus aureus [14]): 8 mg/L (≈ 17.9 µM) | MIC (Staphylococcus aureus [15]): 8 mg/L (≈ 17.9 µM) | MIC (Staphylococcus aureus [16]): 8 mg/L (≈ 17.9 µM) | MIC (Staphylococcus aureus [17]): 4 mg/L (≈ 8.93 µM) | MIC (Staphylococcus aureus [18]): 8 mg/L (≈ 17.9 µM) | MIC (Staphylococcus aureus [19]): 8 mg/L (≈ 17.9 µM)

Clc1ccc2[nH]c(-c3ccc(Nc4nc(-c5ccccc5)nc5ccccc45)cc3)nc2c1
MIC (Escherichia coli): > 64 mg/L | MIC (Staphylococcus aureus [1]): 8 mg/L (≈ 17.9 µM) | MIC (Klebsiella pneumoniae): > 64 mg/L | MIC (Acinetobacter baumannii): > 64 mg/L | MIC (Pseudomonas aeruginosa): > 64 mg/L | MIC [2]: 32 mg/L (≈ 71.4 µM) | MIC [3]: > 64 mg/L | MIC [4]: 32 mg/L (≈ 71.4 µM) | MIC (Mycobacteroides chelonae): 32 mg/L (≈ 71.4 µM) | CC50 at 72 h [5]: 100 mg/L (≈ 223 µM) | selectivity ratio [6]: 12.5 | MIC (Staphylococcus aureus [7]): 8 mg/L (≈ 17.9 µM) | MIC (Staphylococcus aureus [8]): 8 mg/L (≈ 17.9 µM) | MIC (Staphylococcus aureus [9]): 8 mg/L (≈ 17.9 µM) | MIC (Staphylococcus aureus [10]): 8 mg/L (≈ 17.9 µM) | MIC (Staphylococcus aureus [11]): 4 mg/L (≈ 8.93 µM) | MIC (Staphylococcus aureus [12]): 8 mg/L (≈ 17.9 µM) | MIC (Staphylococcus aureus [13]): 8 mg/L (≈ 17.9 µM) | MIC (Staphylococcus aureus [14]): 16 mg/L (≈ 35.7 µM) | MIC (Staphylococcus aureus [15]): 8 mg/L (≈ 17.9 µM) | MIC (Staphylococcus aureus [16]): 16 mg/L (≈ 35.7 µM) | MIC (Staphylococcus aureus [17]): 4 mg/L (≈ 8.93 µM) | MIC (Staphylococcus aureus [18]): 8 mg/L (≈ 17.9 µM) | MIC (Staphylococcus aureus [19]): 8 mg/L (≈ 17.9 µM)

Fc1ccc2[nH]c(-c3ccc(Nc4nc(-c5ccc(Cl)cc5)nc5ccccc45)cc3)nc2c1
MIC (Escherichia coli): > 64 mg/L | MIC (Staphylococcus aureus [1]): 4 mg/L (≈ 8.59 µM) | MIC (Klebsiella pneumoniae): > 64 mg/L | MIC (Acinetobacter baumannii): > 64 mg/L | MIC (Pseudomonas aeruginosa): > 64 mg/L | CC50 at 72 h [5]: 50 mg/L (≈ 107 µM) | selectivity ratio [6]: 12.5 | MIC (Staphylococcus aureus [7]): 4 mg/L (≈ 8.59 µM) | MIC (Staphylococcus aureus [8]): 4 mg/L (≈ 8.59 µM) | MIC (Staphylococcus aureus [9]): 4 mg/L (≈ 8.59 µM) | MIC (Staphylococcus aureus [10]): 4 mg/L (≈ 8.59 µM) | MIC (Staphylococcus aureus [11]): 8 mg/L (≈ 17.2 µM) | MIC (Staphylococcus aureus [12]): 2 mg/L (≈ 4.29 µM) | MIC (Staphylococcus aureus [13]): 4 mg/L (≈ 8.59 µM) | MIC (Staphylococcus aureus [14]): 8 mg/L (≈ 17.2 µM) | MIC (Staphylococcus aureus [15]): 4 mg/L (≈ 8.59 µM) | MIC (Staphylococcus aureus [16]): 8 mg/L (≈ 17.2 µM) | MIC (Staphylococcus aureus [17]): 4 mg/L (≈ 8.59 µM) | MIC (Staphylococcus aureus [18]): 2 mg/L (≈ 4.29 µM) | MIC (Staphylococcus aureus [19]): 4 mg/L (≈ 8.59 µM)
